From ChEMBL document CHEMBL1131448 (J Med Chem, 1998)

Experiments:
HT-29 [1] = assay: Antitumor activity was measured on HT-29 xenografts after 0.32 mg/kg ip dose.; format: functional, Homo sapiens; conditions: route intraperitoneal
Outline: (§1)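 Female NCr nu/nu athymic mice, 4-6 weeks old, given sc HT-29 cells (5 × 10^6/animal, left dorsum). Randomised at day 10 at about 175 mm³ mean tumour (5/treated group, 10 controls). Drug in DMSO (3%)/Tween 20 (2%)/0.9% NaCl given ip daily, 4 days on/3 off, ×3 (12 injections). Caliper volume (w²l)/2 three times weekly with body weight. T-C delay in days to reach 250% of starting volume.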

HT-29 [2] = assay: Antitumor activity was measured on HT-29 xenografts after 0.625 mg/kg ip dose; td = 'toxic dose'; format: functional, organism-based; design: dose 0.625 mg/kg; conditions: Homo sapiens
Outline: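 Female NCr nu/nu athymic mice, 4-6 weeks old, bearing sc HT-29 tumours (5 × 10⁶ cells, left dorsal surface). Dosing began at about 175 mm³ (day 10), 5 mice per group and 10 controls. Drug given ip in DMSO (3%)/Tween 20 (2%)/0.9% NaCl, daily 4 days on/3 off, three cycles. Calipers three times weekly; T-C growth delay in days to reach 250% of starting volume.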

K562 = assay: Antiproliferative activity measured against K562adr leukemia cells.; format: functional, cell-based; conditions: Homo sapiens
Outline: (§2)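 Cells seeded 24 h before treatment (3000/well A427, MCF7mdr, K562adr; 1500/well PC-3) in DMEM with 10% heat-inactivated FCS, penicillin/streptomycin, 2 mM glutamine. Drug from DMSO (0.1% final) at 5 × 10^-13 to 1 × 10^-6 M final, 72 h exposure. Viability by WST-1 formazan colorimetry. Two experiments, eight determinations per concentration. IC50 by linear regression on linear part of sigmoid.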

PC-3 = assay: Antiproliferative activity measured against PC-3 human prostate adenocarcinoma; format: functional, cell-based; conditions: PC-3, Prostate gland; outline: as §2
HT-29 [3] = assay: Antitumor activity was measured on HT-29 xenografts after 0.16 mg/kg ip dose.; format: functional, Homo sapiens; conditions: route intraperitoneal; outline: as §1
A-427 = assay: Antiproliferative activity measured against A427 human lung carcinoma; format: functional, cell-based; outline: as §2
[4] = tested on: DNA topoisomerase 1 (Bos taurus); assay: Effect on Topo-I-mediated relaxation of supercoiled pUC19 plasmid DNA in calf thymus at 100 uM
HT-29 [5] = assay: Antitumor activity was measured on HT-29 xenografts after 0.625 mg/kg ip dose.; format: functional, Homo sapiens; conditions: route intraperitoneal; outline: as §1
HT-29 [6] = assay: Antitumor activity was measured on HT-29 xenografts after 1.25 mg/kg ip dose.; format: functional, Homo sapiens; conditions: route intraperitoneal; outline: as §1
HT-29 [7] = assay: Antitumor activity was measured on HT-29 xenografts after 2.5 mg/kg ip dose; td =' toxic dose'; format: functional, organism-based; design: dose 2.5 mg/kg; conditions: Homo sapiens; outline: as §1
MCF7 = assay: Antiproliferative activity measured against MCF-7-mdr cells.; format: functional, cell-based; conditions: Homo sapiens; outline: as §2
HT-29 [8] = assay: Antitumor activity was measured on HT-29 xenografts after 0.625 mg/kg ip dose; toxic dose; format: functional, organism-based; design: dose 0.625 mg/kg; conditions: Homo sapiens; outline: as §1
HT-29 [9] = assay: Antitumor activity was measured on HT-29 xenografts after 1.25 mg/kg ip dose; td = ' toxic dose'; format: functional, organism-based; design: dose 1.25 mg/kg; conditions: Homo sapiens; outline: as §1

| SMILES | IC50 (K562) | IC50 (PC-3) | IC50 (A-427) | Relaxed DNA [4] | IC50 (MCF7) | other results |
| --- | --- | --- | --- | --- | --- | --- |
| CCC1(O)CC(=O)OCc2c1cc1n(c2=O)Cc2cc3cc(F)c(F)cc3nc2-1 (stereo unspecified) | 66 nM | 0.001 nM | 0.1 nM | 56% |  | Tumor growth delay (HT-29 [1]): 25 days; Tumor growth delay (HT-29 [2]): Toxic dose; Tumor growth delay (HT-29 [3]): 8 days |
| CCC1(O)CC(=O)OCc2c1cc1n(c2=O)Cc2cc3cc(F)c(Cl)cc3nc2-1 (stereo unspecified) | 20 nM | 12 nM | 0.023 nM | 61% | 1.7 nM | Tumor growth delay (HT-29 [1]): 1 days; Tumor growth delay (HT-29 [5]): 2 days; Tumor growth delay (HT-29 [6]): 7 days; Tumor growth delay (HT-29 [7]): Toxic dose |
| CC[C@]1(O)CC(=O)OCc2c1cc1n(c2=O)Cc2cc3ccccc3nc2-1 |  |  |  | 100% |  |  |
| CCC1(O)CC(=O)OCc2c1cc1n(c2=O)Cc2cc3cc(C)c(F)cc3nc2-1 (stereo unspecified) | 14 nM | < 0.001 nM | 0.00081 nM | 18% | 0.01 nM | Tumor growth delay (HT-29 [1]): 7 days; Tumor growth delay (HT-29 [8]): Toxic; Tumor growth delay (HT-29 [3]): 4 days |
| CCC1(O)CC(=O)OCc2c1cc1n(c2=O)Cc2cc3cc(Cl)ccc3nc2-1 (stereo unspecified) | 2.6 nM | 18 nM | 0.36 nM | 57% | 1.3 nM |  |
| CCC1(O)CC(=O)OCc2c1cc1n(c2=O)Cc2cc3cc4c(cc3nc2-1)OCCO4 (stereo unspecified) |  |  |  | 50% |  |  |
| CCC1(O)CC(=O)OCc2c1cc1n(c2=O)Cc2cc3cc(C)c(Cl)cc3nc2-1 (stereo unspecified) | 2.9 nM | 3.6 nM | 0.031 nM | 59% |  |  |
| CCC1(O)CC(=O)OCc2c1cc1n(c2=O)Cc2cc3cc(OC)c(F)cc3nc2-1 (stereo unspecified) | 18 nM | < 0.001 nM | 0.0083 nM | 26% | 2.2 nM | Tumor growth delay (HT-29 [1]): 12 days; Tumor growth delay (HT-29 [8]): Toxic; Tumor growth delay (HT-29 [3]): 4 days |
| CC[C@@]1(O)C(=O)OCc2c1cc1n(c2=O)Cc2cc3c(CN(C)C)c(O)ccc3nc2-1 [TOPOTECAN] | 1100 nM | 160 nM | 49 nM |  | 420 nM |  |
| CCC1(O)CC(=O)OCc2c1cc1n(c2=O)Cc2cc3cc4c(cc3nc2-1)OCO4 (stereo unspecified) | 37 nM | < 0.001 nM | 0.62 nM | 58% | 0.55 nM |  |
| CCC1(O)CC(=O)OCc2c1cc1n(c2=O)Cc2cc3ccccc3nc2-1 (stereo unspecified) | 47 nM | 60 nM | 12 nM | 60% | 21 nM |  |
| COc1cccc2c1C(=O)c1c(O)c3c(c(O)c1C2=O)C[C@@](O)(C(=O)CO)C[C@@H]3O[C@H]1C[C@H](N)[C@H](O)[C@H](C)O1 [DOXORUBICIN] | 15000 nM | 390 nM |  |  |  |  |
| CCC1(O)CC(=O)OCc2c1cc1n(c2=O)Cc2cc3cc(F)ccc3nc2-1 (stereo unspecified) | 63 nM | 0.58 nM | 7.7 nM | 47% |  |  |
| CC[C@@]1(O)C(=O)OCc2c1cc1n(c2=O)Cc2cc3ccccc3nc2-1 [CAMPTOTHECIN] | 57 nM | 57 nM | 24 nM |  | 3.1 nM | Tumor growth delay (HT-29 [5]): 4 days; Tumor growth delay (HT-29 [9]): Toxic |
| CC[C@@]1(O)CC(=O)OCc2c1cc1n(c2=O)Cc2cc3ccccc3nc2-1 |  |  |  | 45% |  |  |
| COc1cc([C@@H]2c3cc4c(cc3[C@@H](O[C@@H]3O[C@@H]5CO[C@@H](C)O[C@H]5[C@H](O)[C@H]3O)[C@H]3COC(=O)[C@H]23)OCO4)cc(OC)c1O [ETOPOSIDE] |  | 2300 nM |  |  | 67000 nM |  |
| CCc1c2c(nc3ccccc13)-c1cc3c(c(=O)n1C2)COC(=O)CC3(O)CC (stereo unspecified) | 33 nM | 28 nM |  | 34% | 21 nM |  |
